We go through 17 molecules from ChEMBL document CHEMBL1134582 (J Med Chem, 2001).

In test [1] the target is T1, Adenosine receptor A1 (Homo sapiens) (UniProt P30542).
T1 sequence (whole entry): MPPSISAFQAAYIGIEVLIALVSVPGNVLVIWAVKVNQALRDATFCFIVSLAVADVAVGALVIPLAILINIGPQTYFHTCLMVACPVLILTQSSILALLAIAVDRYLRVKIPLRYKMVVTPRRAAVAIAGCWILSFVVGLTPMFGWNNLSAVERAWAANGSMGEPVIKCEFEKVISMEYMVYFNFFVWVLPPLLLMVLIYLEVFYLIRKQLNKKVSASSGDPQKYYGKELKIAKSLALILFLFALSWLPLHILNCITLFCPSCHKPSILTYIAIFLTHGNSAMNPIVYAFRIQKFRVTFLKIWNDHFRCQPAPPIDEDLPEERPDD
The test is described as follows: Inhibition of Forskolin (10 nM) induced cAMP production at human Adenosine A1 receptor (compared to CPA in CHO cells). Format: cell-based. The following applies: in the assay text read “10 µM” for “10 nM”. The method in brief:
(§1)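 Cells expressing the human receptor (A1 in CHO) were grown overnight as monolayers and kept in DMEM/HEPES at pH 7.4. […] Forskolin was added at 10 µM (final) for 15 min. cAMP was measured by binding-protein assay. […] Mean ±SEM, n=3.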
A general note: Cyclic AMP is a second messenger, typically raised through Gs and lowered through Gi signalling.

Test [2] addresses T2, Adenosine receptor A3 (Homo sapiens) (UniProt P0DMS8).
T2 sequence (whole entry): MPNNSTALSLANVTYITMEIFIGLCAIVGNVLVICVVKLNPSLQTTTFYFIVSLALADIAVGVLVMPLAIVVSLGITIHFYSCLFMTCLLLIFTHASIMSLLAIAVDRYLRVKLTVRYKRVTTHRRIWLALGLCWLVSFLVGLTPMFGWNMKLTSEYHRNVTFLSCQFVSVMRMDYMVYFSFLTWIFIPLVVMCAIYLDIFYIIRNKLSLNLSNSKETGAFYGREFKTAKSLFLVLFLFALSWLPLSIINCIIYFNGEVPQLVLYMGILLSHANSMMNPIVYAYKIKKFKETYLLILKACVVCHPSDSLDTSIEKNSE
The test can be described thus: Agonistic activity expressed as the amount of [35S]GTP gamma-S bound +1 uM NECA at adenosine A3 receptor. Format: functional. The method in brief: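 Human A3 receptor in CHO-cell membranes (1–1.5 µg) was incubated with 1 µM GDP and no NaCl for 90 min at 25 °C. Mean ±SEM, n=3.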
(Binding of GTPγS marks nucleotide exchange on a G protein.)

In test [3] the target is T2, Adenosine receptor A3 (Homo sapiens). The test is described as follows: Agonistic activity expressed as the amount of [35S]GTP gamma-S bound at adenosine A3 receptor. Format: functional. The method in brief: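 Membranes from CHO cells expressing the human A3 receptor (1–1.5 µg protein) were incubated with 1 µM GDP and no NaCl for 90 min at 25 °C. Mean ±SEM, n=3.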

Test [4] concerns the target T1, Adenosine receptor A1 (Homo sapiens). The test can be described thus: Inhibition of 10 nM Forskolin-induced cAMP production at human Adenosine A1 receptor compared to CPA in CHO cells. The test is classed as functional, cell-based. The following applies: in the assay text read “10 µM” for “10 nM”. In short, it runs like this: as §1
Test [5] concerns the target T3, Adenosine receptor A1 (Rattus norvegicus) (UniProt P25099).
T3 sequence (whole entry): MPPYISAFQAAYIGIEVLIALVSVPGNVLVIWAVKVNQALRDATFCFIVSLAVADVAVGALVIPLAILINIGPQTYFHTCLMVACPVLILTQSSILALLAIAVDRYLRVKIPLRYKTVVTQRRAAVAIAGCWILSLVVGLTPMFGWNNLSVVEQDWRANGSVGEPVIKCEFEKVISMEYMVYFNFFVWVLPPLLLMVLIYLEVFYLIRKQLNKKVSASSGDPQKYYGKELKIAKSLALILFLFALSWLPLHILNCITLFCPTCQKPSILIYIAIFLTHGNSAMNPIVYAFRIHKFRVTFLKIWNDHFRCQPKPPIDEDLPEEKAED
The test can be described thus: Agonistic activity expressed as the amount of [35S]-GTP gamma-S bound at rat Adenosine A1 receptor. Format: functional. The method in brief: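 [35S]GTPγS binding used 2 µg of rat cortex membrane protein with 10 µM GDP and 100 mM NaCl, incubated 90 min at 25 °C. Mean ±SEM, n=3.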

The target in test [6] is T3, Adenosine receptor A1 (Rattus norvegicus). The test can be described thus: Agonistic activity expressed as the amount of [35S]-GTP gamma-S bound +1 uM CPA at rat Adenosine A1 receptor. Format: functional. The method in brief:
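Rat cortex membranes (2 µg protein) were incubated with 10 µM GDP and 100 mM NaCl for 90 min at 25 °C. Mean ±SEM, n=3.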

`COC[C@H]1O[C@@H](n2cnc3c(NC4CCCC4)ncnc32)[C@H](O)[C@@H]1O` showed an inhibition in test [1] of 74%.

On to `CCOC[C@H]1O[C@@H](n2cnc3c(NC4CCCC4)nc(Cl)nc32)[C@H](O)[C@@H]1O`, for which the inhibition in test [1] turned out to be 62%.

On to `CCOC[C@H]1O[C@@H](n2cnc3c(NC4CCCC4)ncnc32)[C@H](O)[C@@H]1O`, for which the inhibition in test [1] stood at 69%.

`COC[C@H]1O[C@@H](n2cnc3c(N)nc(Cl)nc32)[C@H](O)[C@@H]1O` returned an inhibition in test [1] of 78%.

`CCOC[C@H]1O[C@@H](n2cnc3c(NCc4cccc(I)c4)ncnc32)[C@H](O)[C@@H]1O` came in with an inhibition in test [1] of 6%.

`COC[C@H]1O[C@@H](n2cnc3c(NCc4cccc(I)c4)ncnc32)[C@H](O)[C@@H]1O` came in with an inhibition in test [1] of 53%.

On to `Nc1ncnc2c1ncn2[C@@H]1O[C@H](COC2CC2)[C@@H](O)[C@H]1O`, for which the inhibition in test [1] is 61%.

Regarding `CCNC(=O)[C@H]1O[C@@H](n2cnc3c(N)ncnc32)[C@H](O)[C@@H]1O`, the Activity in test [2] and in test [3] was 100 in each case.

For `OC[C@H]1O[C@@H](n2cnc3c(NC4CCCC4)ncnc32)[C@H](O)[C@@H]1O`, the inhibition in test [4] turned out to be 69%. The Activity in test [5] and in test [6] was 100 throughout.

In the case of `CCOC[C@H]1O[C@@H](n2cnc3c(N)nc(Cl)nc32)[C@H](O)[C@@H]1O`, the inhibition in test [1] turned out to be 67%.

Molecule `Nc1nc(Cl)nc2c1ncn2[C@@H]1O[C@H](COC2CC2)[C@@H](O)[C@H]1O` gave an inhibition in test [1] of 49%.

`COC[C@H]1O[C@@H](n2cnc3c(NC4CCCC4)nc(Cl)nc32)[C@H](O)[C@@H]1O` gave an inhibition in test [1] of 73%.

In test [4], `COC[C@H]1O[C@@H](n2cnc3c(N)ncnc32)[C@H](O)[C@@H]1O` yielded an inhibition of 75%.

`CCOC[C@H]1O[C@@H](n2cnc3c(N)ncnc32)[C@H](O)[C@@H]1O` showed an inhibition in test [1] of 57%.

`O[C@@H]1[C@H](O)[C@@H](COC2CC2)O[C@H]1n1cnc2c(NC3CCCC3)nc(Cl)nc21` returned an inhibition in test [1] of 43%.

Regarding `O[C@@H]1[C@H](O)[C@@H](COC2CC2)O[C@H]1n1cnc2c(NC3CCCC3)ncnc21`, in test [1], the inhibition was determined as 62%.

For the molecule `COC[C@H]1O[C@@H](n2cnc3c(NCc4cccc(I)c4)nc(Cl)nc32)[C@H](O)[C@@H]1O`, in test [1], the inhibition came out at 37%.

A word on the inhibition: it is the share of the control response that was lost under treatment. A low value points to a response near the control.
